# Compound activity: PubChem BioAssay, several laboratories
# Most compounds without a hit are left out; they make up all but 1.2% or so of the library.
# ABHD5 PLIN5 PPI – inhibitors of human ABHD5-perilipin-5 interaction; Q00G26+Q8WTS1; Split G. princeps luciferase complementation, luminescence, 4 h; inhibition, % at 4 µM; 360,000 compounds, 0.78% hits;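 active = inhibition above the mean inhibition across every tested compound plus 3 SD, cut at about 22% in these data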;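 also: 0% = DMSO only wells and the 100% control is not disclosed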
# A3A deaminase – inhibitors of human APOBEC3A DNA deaminase; recombinant A3A, FAM/TAMRA ssDNA deamination fluorescence; inhibition, % at 20 µM; 330,000 compounds, 0.41% hits; AID 493011;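 active = at least 40% inhibition at 20 µM here, with at most 30% in a related deaminase screen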;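 also: plate controls were A3A with DMSO for no effect and wells lacking A3A enzyme for full effect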
# Target sequence (P31941 whole entry, looked up): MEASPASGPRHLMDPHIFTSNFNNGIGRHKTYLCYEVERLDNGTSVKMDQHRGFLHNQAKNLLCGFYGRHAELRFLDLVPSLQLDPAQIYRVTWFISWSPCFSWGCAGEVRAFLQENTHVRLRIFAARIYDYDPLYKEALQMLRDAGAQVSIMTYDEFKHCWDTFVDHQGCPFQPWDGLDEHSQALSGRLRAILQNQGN
# APOBEC3G inh – APOBEC3G (human) deaminase inhibition. Q9HC16. recombinant A3G, ssDNA deamination FAM/TAMRA fluorescence. inhibition, % at 20 µM. 330,000 compounds, 0.28% hits. AID 493012;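 active = inhibition of at least 40% at 20 µM, with no more than 30% in the related APOBEC3A deaminase screen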;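 also: plate controls were DMSO wells with A3G for no effect and wells lacking A3G enzyme for full effect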
# Target sequence (Q9HC16 whole entry, looked up): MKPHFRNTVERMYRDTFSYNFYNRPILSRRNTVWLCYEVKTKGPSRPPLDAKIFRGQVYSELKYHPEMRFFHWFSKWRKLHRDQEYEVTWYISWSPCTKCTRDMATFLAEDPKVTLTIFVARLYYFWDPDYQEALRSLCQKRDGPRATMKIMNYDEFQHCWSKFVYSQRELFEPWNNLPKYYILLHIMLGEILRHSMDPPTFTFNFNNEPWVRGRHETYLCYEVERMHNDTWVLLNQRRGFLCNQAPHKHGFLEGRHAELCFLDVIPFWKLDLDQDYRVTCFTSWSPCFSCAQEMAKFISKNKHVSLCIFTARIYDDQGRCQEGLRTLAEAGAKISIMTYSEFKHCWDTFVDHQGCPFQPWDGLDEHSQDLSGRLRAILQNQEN
# FN deposit inh – fibronectin deposition inhibition; 350,000 compounds, 0.086% hits; AID 743247; AH1F fibroblasts, Alexa488-fibronectin deposition fluorescence, overnight; inhibition, % at 12.6 µM;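 active = mean inhibition across replicates of 30% or more, regardless of how many single replicates reach that level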;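 also: positive control wells lacked labelled fibronectin entirely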
#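 Schedule: 1 h cell adhesion before compound, then overnight fibronectin incubation; test system: AH1F fibroblast monolayer depositing Alexa488-labelled fibronectin into matrix; quantity: 10000 AH1F cells per well; probe or stimulus: fluorescent fibronectin at 24 nM final; signal: fluorescence, ex 485 nm, em 525 nm; evaluation: percent inhibition as loss of matrix-bound fibronectin fluorescence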
# * hit, by the source's call; x = not tested or not shown; + = active, no number.
SMILES,ABHD5 PLIN5 PPI,A3A deaminase,APOBEC3G inh,FN deposit inh
Cc1ccc(CNC(=O)c2cc3c(=O)n4ccccc4nc3n(Cc3ccco3)c2=N)cc1,30.2*,1.1,-3.3,x
CNC[C@@H]1Oc2ccc(N)cc2C(=O)N(C)C[C@@H]1C,x,x,x,8.0
CCNC(=O)C[C@@H]1CC[C@@H]2[C@@H](COc3ccc(NC(=O)c4ccc(C(F)(F)F)cc4)cc3C(=O)N2C)O1,x,x,x,-4.3
C#CCOCCOCCOCCNc1nc(N2CCN(C(=O)CCCCCCCCCCNC(=O)[C@H]([C@@H](C)CC)n3cc(CCCCN=C(N)N)nn3)CC2)nc(N2CCN(C(=O)CCCCCCCCCCNC(=O)[C@@H]([C@H](C)O)n3cc(C)nn3)CC2)n1,56.1*,-4.0,-4.7,x
COc1ccc(CN2C[C@@H](O)COC[C@@H]3O[C@H](CC(=O)N(C)C)CC[C@H]32)cc1,x,x,x,1.5
C[C@@H]1CN([C@H](C)CO)C(=O)c2ccccc2-c2ccccc2CO[C@@H]1CN(C)C(=O)[C@H](C)c1ccccc1,x,x,x,-2.7
CN1C(=O)c2cc(NC(=O)C3CCCC3)ccc2OC[C@@H]2O[C@@H](CC(=O)Nc3ccccc3)CC[C@H]21,x,x,x,-11.3
CN1CCN(C2=Cc3cc(Cl)ccc3Sc3cc(F)ccc32)CC1,27.2*,-4.8,-4.4,x
CN(C)CCn1c(=N)n(CC(O)c2ccc(Cl)c(Cl)c2)c2ccccc21 (configuration not stated),22.8*,0.1,-3.1,1.9
C[C@@H]1CN([C@H](C)CO)C(=O)Cc2cc(NC(=O)CCC(F)(F)F)ccc2O[C@H]1CN(C)C(=O)NC1CCCCC1,x,x,x,0.6
N#CCNC(=O)c1nn2c(C(F)(F)F)cc(-c3ccccc3)nc2c1Br,1.1,-3.4,-5.2,0.3
COc1ccc(C2Nc3ccccc3C(=O)N2Cc2ccco2)cc1COc1ccccc1F (configuration not stated),23.1*,-1.6,-4.0,x
COc1ccc(-c2ccc(C3[C@H]4CNC[C@@H]3N4Cc3cncnc3)cc2)cc1 (some centres not stated),x,x,x,-5.6
CO[C@@H]1CN(C)C(=O)c2ccc(NC(=O)c3ccc(-c4ccccc4)cc3)cc2OC[C@@H](C)NC[C@H]1C,x,x,x,39.7*
O=C(OCn1ncc(Cl)c(Cl)c1=O)c1ccccc1Cl,7.5,x,x,+
C=C1CC2(CC(c3ccccc3)OC(c3ccccc3)C2)OC1=O (configuration not stated),23.0*,x,x,11.1
COc1ccccc1N(CC(=O)N(CC(C)C)CC(C)C)S(=O)(=O)c1cccs1,-0.9,-2.3,-16.5,32.1*
COC(=O)c1c(NC(=O)CN2CCN(c3ccccc3Cl)CC2)sc(C)c1C,-0.4,0.2,-4.6,34.4*
CC(=O)Nc1cccc2c1O[C@H](CN(C)C(=O)NC(C)C)[C@@H](C)CN(C)C2=O,x,x,x,-0.1
CC[C@@H]1CC=CC[C@@H](C)Oc2ccccc2C(=O)N(C)[C@@H](C)C(=O)N1 (mixture of isomers),x,x,x,1.4
Cc1ccc2cccc(NC(=S)NC(=O)c3ccccc3)c2n1,3.6,-3.3,-1.9,-3.3
COc1cc(CNCCO)cc(Cl)c1OCc1ccc(Cl)cc1Cl,18.0,0.5,0.8,-3.5
CC(C)NC(=O)N(C)C[C@@H]1Oc2c(NS(C)(=O)=O)cccc2C(=O)N(C)C[C@@H]1C,x,x,x,-11.6
C[C@@H]1CCCCO[C@H](CN(C)C(=O)Nc2ccccc2)[C@@H](C)CN([C@H](C)CO)C(=O)c2cc(NC(=O)c3ccncc3)ccc2O1,x,x,x,-10.8
O=C1OC(c2ccc(Cl)cc2)/C(=C(/O)c2ccccc2)C1=O (configuration not stated),22.7*,1.8,-6.1,8.6
SMILES,ABHD5 PLIN5 PPI,A3A deaminase,APOBEC3G inh,FN deposit inh
O=C1C=C(c2c(O)ccc3ccccc23)c2ccccc2C1=O,91.0*,x,x,16.3
OCCN1CCN(C2Cc3cc(Cl)ccc3Sc3ccc(Cl)cc32)CC1 (configuration not stated) (tested in a mixture with another compound),23.0*,1.0,-1.7,x
Cc1ccc(NC(=O)Cc2noc3ccccc23)cc1,-0.5,-0.1,-2.7,0.7
CN1CCN(CC(=O)N2CCn3c4c(c5cc(C6CCCCC6)ccc53)CCCC42)CC1 (configuration not stated),23.3*,-6.6,-3.7,x
COc1ccc(OCCC(=O)OCC(=O)NCc2ccco2)cc1,4.1,13.9,7.4,x
O=C1C=C(Nc2ccc(O)cc2)C(=O)c2ccccc21,-3.5,0.6,-3.4,47.2*
c1ccc2c(c1)ncn2Cc1nnc2sc(-c3ccncc3)nn12,2.1,4.6,34.1,-25.6
Cc1ccc(-c2ccc(C3[C@@H]4CN(S(=O)(=O)c5ccc(C)cc5)C[C@H]3N4)cc2)cc1 (some centres not stated),x,x,x,-2.8
Cc1cccn2c(=O)c3cc(C(=O)NCc4ccco4)c(=N)n(CCc4ccccc4)c3nc12,16.0,6.9,17.6,-1.1
Cc1noc(C)c1NC(=O)Nc1ccc2c(c1)CC(=O)N([C@@H](C)CO)C[C@H](C)[C@@H](CN(C)Cc1ccc(C(=O)Nc3ccccc3N)cc1)O2,x,x,x,5.8
COc1cc(C(CCN2CCCCC2)c2c(OC)cc(OC)c3c(-c4ccccc4)cc(=O)oc23)cc(OC)c1OC (configuration not stated),20.1,-2.7,-9.0,30.3*
COc1ccc(NC(=O)c2ccc(N3C(=O)C4CC=C(Cl)CC4C3=O)cc2)cc1 (configuration not stated),-1.9,0.4,1.9,2.7
CCN(CC)C(=O)[C@H]1C[C@H](CC(=O)NCc2ccc(OC)c(OC)c2)C(=O)N2CCc3c([nH]c4cc(-c5ccco5)ccc34)[C@]12C,22.7*,3.0,4.7,8.8
CCOC(=O)/C(=C\c1cccnc1)C(=O)c1cc(C(C)=O)c(Nc2ccccc2)s1,90.2*,-0.7,-2.3,x
Cc1cccc(C)c1NC(=O)CSc1nnc(-c2ccco2)c(-c2ccco2)n1,22.6*,87.1,56.2,x
COc1ccc(NC(=O)c2cc(-c3ccc(C)o3)nc3ccccc23)cc1OC,33.6*,9.3,-2.3,x
COc1ccc(C2(CNC(=O)/C=C\c3ccco3)CCCC2)cc1OC,22.3*,-1.2,-5.7,5.0
COCCOC(=O)c1c(C)nc(SCC(=O)Nc2ccc(OC)cc2)c(C#N)c1-c1ccco1,6.2,-4.0,-5.7,x
CCOC(=O)/C=C/C(=O)Nc1cc(S(=O)(=O)Nc2ccc(OC)cc2)ccc1N1CCOCC1,22.4*,3.8,-3.8,7.9
CCOc1ccc(CCN2C(=O)C(=O)N([C@H](CCCN(C)Cc3ccccc3)CNCc3ccccc3)C[C@@H]2C(C)C)cc1,x,-2.5,-5.1,x
Cc1cccc(NC(=O)Nc2ccc3c(c2)C(=O)N(C)[C@@H]2CC[C@H](CC(=O)NCc4ccccc4Cl)O[C@H]2CO3)c1,x,x,x,2.8
CCOC(=O)/C=C1\CN(CCC(C)C)S(=O)(=O)c2ccccc21,5.0,0.3,-2.5,-13.4
O=C(C[C@H]1C=C[C@@H](NC(=O)CC2CC2)[C@@H](CO)O1)NCC(F)(F)F,x,x,x,11.5
CCCCCCCCCCn1c2c(c(=N)c3c1CCC3)CCC2,23.0*,-0.2,-0.8,3.1
O=C(Nc1ccccc1F)N1C[C@@H]2[C@H](c3ccccc31)[C@H](CO)N2C(=O)C1CC1,x,x,x,30.5*
